Drawing on ChEMBL document CHEMBL1126293, “Substrate specificity of isopenicillin N synthase” (J Med Chem, 1992), this text covers Antibiotic activity, Activity and Beta-lactamase induction for 27 molecules.

In assay [1] the test system is Micrococcus luteus. In words: In vitro antibiotic activity against Micrococcus luteus(ATCC 9341 stain). Format: functional, organism-based. The method in brief: (§1)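 Peptides at 0.3 mM incubated with purified IPNS in Tris-HCl pH 8.0 containing KCl, MgSO4, FeSO4, ascorbate and DTT, at 25 °C for 2–20 min in quadruplicate, then stopped with ethanol. Samples with and without penicillinase went into wells on M. luteus ATCC 9341 lawns, incubated overnight at 37 °C, and inhibition zones were read. Peptides giving no product were retested for 1 h at 3 mM.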

Assay [2] has as its target T1, Isopenicillin N synthase (Penicillium chrysogenum) (UniProt P08703).
T1 sequence (whole entry): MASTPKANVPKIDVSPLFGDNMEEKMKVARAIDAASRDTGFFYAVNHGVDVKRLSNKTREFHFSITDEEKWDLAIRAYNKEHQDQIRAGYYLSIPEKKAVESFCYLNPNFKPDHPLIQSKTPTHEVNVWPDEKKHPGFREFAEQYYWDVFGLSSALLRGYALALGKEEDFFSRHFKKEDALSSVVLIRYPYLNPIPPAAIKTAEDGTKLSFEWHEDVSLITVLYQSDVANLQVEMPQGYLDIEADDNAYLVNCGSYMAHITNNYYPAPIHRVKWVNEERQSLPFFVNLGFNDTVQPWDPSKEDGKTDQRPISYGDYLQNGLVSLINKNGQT
The assay is described as follows: Anti-micrococcus luteus activity was tested for inhibition of isopenicillin N synthetase. To be noted: Penicillium chrysogenum (Penicillium notatum). The gist of the method: (§2)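 Peptide added at a known amount to a standard IPNS reaction mixture with ACV as substrate before starting the reaction with enzyme. Applied to peptides not converted to an anti-M. luteus product. Percent inhibition derived from the ratio of reaction rates with and without the peptide.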

The target of assay [3] is T2, Regulatory protein BlaR1 (Bacillus licheniformis) (UniProt P12287).
T2 sequence (whole entry): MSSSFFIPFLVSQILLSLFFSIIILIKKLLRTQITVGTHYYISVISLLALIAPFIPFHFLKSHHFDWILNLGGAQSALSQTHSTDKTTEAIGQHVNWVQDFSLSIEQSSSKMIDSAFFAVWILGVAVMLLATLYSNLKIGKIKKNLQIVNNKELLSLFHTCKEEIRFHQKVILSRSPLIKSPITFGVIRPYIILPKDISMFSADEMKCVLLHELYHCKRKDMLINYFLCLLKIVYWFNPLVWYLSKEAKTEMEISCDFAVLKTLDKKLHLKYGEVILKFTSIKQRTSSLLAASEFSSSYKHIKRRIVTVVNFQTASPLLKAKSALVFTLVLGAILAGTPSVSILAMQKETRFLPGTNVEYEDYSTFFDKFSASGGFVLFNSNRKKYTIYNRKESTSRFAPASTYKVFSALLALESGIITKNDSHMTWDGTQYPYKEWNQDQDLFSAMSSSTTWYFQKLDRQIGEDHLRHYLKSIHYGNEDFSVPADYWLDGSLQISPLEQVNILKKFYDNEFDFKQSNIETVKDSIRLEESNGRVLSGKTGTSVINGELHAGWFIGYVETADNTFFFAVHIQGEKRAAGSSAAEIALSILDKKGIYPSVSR
The assay is described as follows: Beta-lactamase induction in Bacillus licheniformis. The method in brief: (§3)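 Ethanol-stopped IPNS reactions (peptide 0.3 mM, 25 °C) were mixed 1:1 with log-phase B. licheniformis ATCC 14580 diluted to 30 Klett units and incubated for 2 h at 30 °C. Tylosin was added, then after 15 min nitrocefin, with A492 read over 30 min. β-Lactam was quantified by β-lactamase synthesis relative to penicillin G.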

In assay [4] the target is T2, Regulatory protein BlaR1 (Bacillus licheniformis). In words: The compound was tested for Beta-lactamase induction in B. licheniformis; +. The gist of the method:
as §3

For assay [5], the target named is T1, Isopenicillin N synthase (Penicillium chrysogenum). In words: Anti Micrococcus luteus activity was tested for inhibition of IPNS (isopenicillin N synthase); no. The method in brief: as §2
A short description of assay [6]: Antibiotic activity against Micrococcus luteus (ATCC 9341 strain). Format: functional. The method in brief: as §1
In assay [7] the target is T1, Isopenicillin N synthase (Penicillium chrysogenum). In words: Anti Micrococcus luteus activity was tested for inhibition of Isopenicillin N synthetase (isopenicillin N synthase); yes. The method in brief:
as §2

Assay [8] relates to Micrococcus luteus. The assay is described as follows: The compound was tested for the antibiotic activity against Micrococcus luteus(ATCC 9341 stain); no. Format: functional, organism-based. The gist of the method: as §1

For the molecule `CC(C)[C@@H](NC(=O)[C@H](CS)NC(=O)CCC[C@@H](N)C(=O)O)C(=O)O`, the Antibiotic activity result in the assay on Micrococcus luteus [1] was “Yes”. The Activity result in assay [2] was “No activity”. Also, the Beta-lactamase induction result in assay [3] was “+”.

As to `CC(C)[C@@H](NC(=O)[C@H](CSSC[C@H](NC(=O)CCCCN)C(=O)N[C@@H](C(=O)O)C(C)C)NC(=O)CCCCN)C(=O)O`, the Beta-lactamase induction entry in assay [4] is “+”. The Antibiotic activity entry in the assay on Micrococcus luteus [1] is “Yes”. Moreover, the Activity entry in assay [5] was “No activity”.

With `CC(C)[C@@H](NC(=O)[C@H](CSSC[C@H](NC(=O)C(N)c1cccc(C(=O)O)c1)C(=O)N[C@@H](C(=O)O)C(C)C)NC(=O)C(N)c1cccc(C(=O)O)c1)C(=O)O` (stereo not given in full), in assay [2], the Activity entry is “No activity”. Further, the Antibiotic activity entry in assay [6] was “No activity”. Moreover, in assay [3], the Beta-lactamase induction entry was “+”.

For `CC(C)[C@@H](NC(=O)[C@H](CS)NC(=O)CCC[C@H](N)C(=O)O)C(=O)O`, in assay [2], the Activity result is “No activity”. Also, in assay [3], the Beta-lactamase induction entry is “+”.

Turning to `CC(C)[C@@H](NC(=O)[C@H](CSSC[C@H](NC(=O)CCC[C@H](N)C(=O)O)C(=O)N[C@@H](C(=O)O)C(C)C)NC(=O)CCC[C@H](N)C(=O)O)C(=O)O`, the Antibiotic activity entry with Micrococcus luteus [1] was “Yes”. In addition, the Activity entry in assay [2] is “No activity”. Besides, the Beta-lactamase induction entry in assay [3] was “+”.

With `N[C@@H](CCCC(=O)NC(CSSCC(NC(=O)CCC[C@H](N)C(=O)O)C(=O)N[C@H](Cc1c[nH]c2ccccc12)C(=O)O)C(=O)N[C@H](Cc1c[nH]c2ccccc12)C(=O)O)C(=O)O` (stereo not given in full), in assay [7], the Activity result was “Yes”. Also, the Antibiotic activity result in assay [6] was “No activity”.

Turning to `CC(C)[C@@H](NC(=O)[C@H](C)NC(=O)CCC[C@H](N)C(=O)O)C(=O)O`, in assay [2], the Activity result is “No activity”. For the same molecule, the Antibiotic activity result in assay [6] was “No activity”. The Beta-lactamase induction result in assay [3] was “+”.

As to `CC(C)[C@@H](NC(=O)[C@H](CSSC[C@H](NC(=O)CCCCCCN)C(=O)N[C@@H](C(=O)O)C(C)C)NC(=O)CCCCCCN)C(=O)O`, in the assay on Micrococcus luteus [1], the Antibiotic activity entry was “Yes”. In assay [2], the Activity result is “No activity”. In addition, the Beta-lactamase induction entry in assay [3] is “+”.

As to `N[C@@H](CCCC(=O)N[C@@H](CSSC[C@H](NC(=O)CCC[C@H](N)C(=O)O)C(=O)NC(C(=O)O)C(C(F)(F)F)C(F)(F)F)C(=O)NC(C(=O)O)C(C(F)(F)F)C(F)(F)F)C(=O)O` (stereo in doubt; 63), in assay [7], the Activity result was “Yes”. Moreover, the Antibiotic activity entry in assay [6] was “No activity”.

With `CC(C)[C@@H](NC(=O)[C@H](CS)NC(=O)Cc1ccc(O)cc1)C(=O)O`, in assay [2], the Activity entry is “No activity”. Moreover, the Antibiotic activity entry in assay [6] is “No activity”. Moreover, the Beta-lactamase induction result in assay [3] is “+”.

As for `N[C@@H](CCCC(=O)NC(CSSCC(NC(=O)CCC[C@H](N)C(=O)O)C(=O)N[C@H](CCl)C(=O)O)C(=O)N[C@H](CCl)C(=O)O)C(=O)O` (stereo not given in full), the Activity entry in assay [7] was “Yes”. Moreover, in assay [6], the Antibiotic activity entry is “No activity”.

`CC(C)[C@@H](NC(=O)[C@H](CSSC[C@H](NC(=O)c1cccc(C(N)C(=O)O)c1)C(=O)N[C@@H](C(=O)O)C(C)C)NC(=O)c1cccc(C(N)C(=O)O)c1)C(=O)O` (stereo not given in full): the Antibiotic activity entry with Micrococcus luteus [1] is “Yes”. Also, the Activity result in assay [2] is “No activity”. In addition, the Beta-lactamase induction entry in assay [3] is “+”.

For `CC(C)[C@@H](NC(=O)[C@H](CSSC[C@H](NC(=O)OCc1ccccc1)C(=O)N[C@@H](C(=O)O)C(C)C)NC(=O)OCc1ccccc1)C(=O)O`, the Activity result in assay [2] was “No activity”. In assay [6], the Antibiotic activity result was “No activity”. For the same molecule, the Beta-lactamase induction result in assay [3] is “+”.

On to `CC(C)[C@@H](NC(=O)[C@H](CSSC[C@H](NC(=O)CCc1cccc(O)c1)C(=O)N[C@@H](C(=O)O)C(C)C)NC(=O)CCc1cccc(O)c1)C(=O)O`, for which the Antibiotic activity entry in the assay on Micrococcus luteus [1] is “Yes”. Besides, the Activity result in assay [2] is “No activity”.

In the case of `CC(C)[C@@H](NC(=O)[C@@H](N)CSSC[C@H](N)C(=O)N[C@@H](C(=O)O)C(C)C)C(=O)O`, the Activity result in assay [7] is “Yes”. In addition, in assay [6], the Antibiotic activity result was “No activity”.

Consider `N[C@@H](CCCC(=O)N[C@@H](CS)C(=O)NCC(=O)O)C(=O)O`, for which the Activity result in assay [7] was “Yes”. In assay [6], the Antibiotic activity result is “No activity”.

For `CC(C)[C@@H](NC(=O)[C@@H](CS)NC(=O)CCC[C@H](N)C(=O)O)C(=O)O`, in assay [2], the Activity entry was “No activity”. Further, in assay [6], the Antibiotic activity result is “No activity”. The Beta-lactamase induction result in assay [3] is “+”.

Consider `CC(C)[C@@H](NC(=O)[C@H](CSSC[C@H](NC(=O)CCCCCN)C(=O)N[C@@H](C(=O)O)C(C)C)NC(=O)CCCCCN)C(=O)O`, for which, in the assay with Micrococcus luteus [1], the Antibiotic activity entry was “Yes”. In addition, the Activity entry in assay [2] is “No activity”. Besides, the Beta-lactamase induction entry in assay [3] is “+”.

For the molecule `CC(C)[C@@H](NC(=O)[C@H](CSSC[C@H](NC(=O)Cc1cccc(N)c1)C(=O)N[C@@H](C(=O)O)C(C)C)NC(=O)Cc1cccc(N)c1)C(=O)O`, in the assay on Micrococcus luteus [1], the Antibiotic activity entry was “Yes”. Further, the Activity result in assay [2] is “No activity”. In addition, the Beta-lactamase induction result in assay [3] is “+”.

Turning to `CC(O)[C@@H](NC(=O)C(CSSCC(NC(=O)CCC[C@H](N)C(=O)O)C(=O)N[C@@H](C(=O)O)C(C)O)NC(=O)CCC[C@H](N)C(=O)O)C(=O)O` (stereo not given in full), the Activity entry in assay [2] was “No activity”. Moreover, in the assay on Micrococcus luteus [8], the Antibiotic activity entry is “No activity”.

In the case of `N[C@@H](CCCC(=O)N[C@@H](CSSC[C@H](NC(=O)CCC[C@H](N)C(=O)O)C(=O)NC(C(=O)O)C(C(F)(F)F)C(F)(F)F)C(=O)NC(C(=O)O)C(C(F)(F)F)C(F)(F)F)C(=O)O` (stereo in doubt; 62), in assay [7], the Activity result is “Yes”. Moreover, in assay [6], the Antibiotic activity result was “No activity”.

For `CC(C)[C@@H](NC(=O)[C@H](CSSC[C@H](NC(=O)Cc1cccc(C(=O)O)c1)C(=O)N[C@@H](C(=O)O)C(C)C)NC(=O)Cc1cccc(C(=O)O)c1)C(=O)O`, in the assay on Micrococcus luteus [1], the Antibiotic activity entry is “Yes”.

For the molecule `CC(C)[C@@H](NC(=O)[C@H](CS)NC(=O)Cc1ccccc1CN)C(=O)O`, the Antibiotic activity entry in the assay with Micrococcus luteus [1] was “Yes”.

For `CC(C)[C@@H](NC(=O)[C@H](CSSC[C@H](NC(=O)[C@@H]1CCCN1)C(=O)N[C@@H](C(=O)O)C(C)C)NC(=O)[C@@H]1CCCN1)C(=O)O`, the Antibiotic activity entry in assay [6] was “No activity”. The Activity entry in assay [5] was “No activity”.

For `CC(C)[C@@H](NC(=O)[C@H](CO)NC(=O)CCC[C@H](N)C(=O)O)C(=O)O`, the Activity entry in assay [2] was “No activity”. Besides, the Antibiotic activity entry in assay [6] was “No activity”. Further, in assay [3], the Beta-lactamase induction result was “+”.

Consider `N[C@@H](CCCC(=O)NC(CSSCC(NC(=O)CCC[C@H](N)C(=O)O)C(=O)N[C@H](Cc1ccc(O)cc1)C(=O)O)C(=O)N[C@H](Cc1ccc(O)cc1)C(=O)O)C(=O)O` (stereo not given in full), for which the Activity result in assay [7] is “Yes”. Further, the Antibiotic activity result in the assay on Micrococcus luteus [8] is “No activity”.

Turning to `N[C@@H](CCCC(=O)N[C@@H](CSSC[C@H](NC(=O)CCC[C@H](N)C(=O)O)C(=O)N[C@H](C(=O)O)C(C(F)(F)F)C(F)(F)F)C(=O)N[C@H](C(=O)O)C(C(F)(F)F)C(F)(F)F)C(=O)O`, the Activity result in assay [7] is “Yes”. For the same molecule, in assay [6], the Antibiotic activity result is “No activity”.
